Assay results taken from PMC4854730 (The Journal of Experimental Medicine, 2016).

Experiments:
[1] = Compound E and XR9576 levels in brain tissue; assay type: in vivo, mouse; settings: LC-MS
How it was run: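 Brain hemispheres were homogenised by shaking with a steel ball (5 min, 20 Hz) in 45% methanol/45% acetonitrile/8% water/2% formic acid containing 1 µM internal standard, at 200 mg/ml. Extracts were centrifuged, filtered (0.8 µm) and run on capillary LC-MS (PLRPS column; water/acetonitrile gradient with 0.1% formic acid). Levels were quantified from internal-standard-normalised peak areas against an external curve prepared in control mouse brain extract.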

P-glycoprotein (Pgp) = settings: rodents; ref Bankstahl et al., 2008; cited from earlier work
ISF Aβ40 = assay: baseline ISF Aβ40 in hippocampus measured with calibrated Aβ40 MIE; assay type: in vivo, APP/PS1 mice; settings: 60 min after XR9576 80 mg/kg; n = 8; mean ± SEM; control mice 99.12 ± 19.28 (n = 15); P = 0.008
LRP1 = LRP1 protein levels in brain tissue; assay type: in vivo, mouse; settings: after XR9576 administration; n = 9/group; P = 0.35
[2] = tested on: mRNA of genes related to APP processing or Aβ clearance; assay: qRT-PCR of APP processing and Aβ clearance genes in brain; assay type: in vivo, mouse; settings: 2 h after 80 mg/kg i.v.; cortex; n = 6/group; P = 0.08-0.94
How it was run: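 3-month-old mice received the Pgp inhibitor (80 mg/kg i.v.) or vehicle (5% dextrose) and were killed 2 h later. Cortical total RNA was reverse transcribed and run by SYBR Green qPCR with dissociation-curve checks. Genes were APP, PSEN1/2, nicastrin, APH-1, BACE1, ADAM10/17, Pgp, LRP1, IDE, NEP, MMP2 and MMP9. Levels were derived by ΔΔCt against mouse GAPDH and compared by t tests corrected for multiple comparisons.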

ISF Aβ = assay: in vivo microdialysis of ISF Aβ during isoflurane anesthesia; set-up: species or system mouse; settings: first 3 h of isoflurane anesthesia, n = 4, not significant, P = 0.135

Structure (SMILES): C[C@H](NC(=O)Cc1cc(F)cc(F)c1)C(=O)N[C@H]1N=C(c2ccccc2)c2ccccc2N(C)C1=O [Compound E]
- Compound E level in brain tissue ([1]; within 5 min after intraperitoneal injection (30 mg/kg)): 395 nM

Structure (SMILES): COc1cc2c(cc1OC)CN(CCc1ccc(NC(=O)c3cc(OC)c(OC)cc3NC(=O)c3cnc4ccccc4c3)cc1)CC2 [XR9576]
- XR9576 level in brain tissue ([1]; 1 h after injection, mouse brain extract, mean ± SEM): 533.0 ± 68.11 µM
- time of maximum inhibition of Pgp activity after injection (P-glycoprotein (Pgp)): 30 min
- absolute baseline concentration of ISF Aβ40 (ISF Aβ40): 283.9 ± 80.38
- LRP1 protein levels in hippocampus (LRP1): did not change
- mRNA expression levels in the brain [2]: did not find significant differences

Structure (SMILES): FC(F)OC(Cl)C(F)(F)F (stereo not shown) [isoflurane]
- decrease of ISF Aβ levels (ISF Aβ): 14%
